Published values pooled from the literature.
Lines come from different studies, so protocols differ.
Effect on: cell growth or viability

`Cc1cc(=O)oc2cc(OCCCC[Se]C#N)ccc12` gave a GI50 of 0.98 µM (HeLa; SRB).
`N.N.[Cl][Pt][Cl]` has an IC50 of 7.06 µM (SU-DHL-6; ATP luminescence; 72 h).
`CC(C)C[C@H](NC(=O)[C@H](CC(C)C)NC(=O)[C@@H]1CCCN1C(=O)[C@H](C)NC(=O)[C@@H](NC(=O)[C@H](C)N)C(C)C)C(=O)N[C@@H](Cc1c[nH]cn1)C(=O)N[C@@H](CO)C(=O)N[C@H](C(=O)O)[C@@H](C)OP(=O)(O)O` gave an IC50 of 1.05 µM (HeLa; MTT; 72 h).
For `COC(=O)c1cc(C(C)=NNc2nc(-c3ccc(S(=O)(=O)F)cc3)cs2)ccc1O`, the IC50 was 40.5 µM (HSF; MTT; 96 h).
The IC50 of `CC[C@H](C)[C@H](NC(=O)[C@@H](N)CCC(=O)O)C(=O)N[C@@H](C)C(=O)N1CCC[C@H]1C(=O)N[C@H](C(=O)N[C@@H](CC(C)C)C(=O)N[C@@H](Cc1c[nH]cn1)C(=O)N[C@@H](CO)C(=O)N[C@H](C(=O)O)[C@@H](C)OP(=O)(O)O)C(C)C` is reported as 0.96 µM (HeLa; MTT; 72 h).
`Cc1c(Cl)c(=O)oc2cc(OCCCC[Se]C#N)ccc12` gave a GI50 of 15 µM (HeLa; SRB).
The IC50 of `COc1cccc2c1C(=O)c1c(O)c3c(c(O)c1C2=O)CC(O)(C(=O)CO)CC3OC1CC(NC(=O)OC2C=CCCCCC2)C(O)C(C)O1` (stereo not shown) is reported as > 10 µM (HeLa; CCK-8; 72 h).
`COc1c(C)c2c(c(O)c1C/C=C(\C)CCC(=O)O)C(=O)OC2` has an IC50 of 2.51 µM (Hs-578T).
The IC50 of `O=C1[O][Pt]2([NH][C@@H]3CCCC[C@H]3[NH]2)[O]C1=O` is reported as 12.9 µM (SNU-449; imaging; 72 h).
`O=[N+]([O-])c1ccc(NCCCCN=C=S)c2nonc12` gave an IC50 of 7.6 µM (HDFa; MTT; 24 h).
For `O=C1c2ccccc2-c2c3c(cc4ccnc1c24)OCO3`, the IC50 was 15.7 µM (HeLa; MTT; 75 h).
For `CC(N)C(O)CCCCCCCCCCCCCCC(=O)CCCCCCCC(O)C(C)N` (stereo not shown), the IC50 was 24.5 µM (HeLa).
With `O=[N+]([O-])c1ccc(NCCCCCCN=C=S)c2nonc12` the IC50 was 5.8 µM (HDFa; MTT; 24 h).
